One may read the pIC50 as the IC50 on a negative log10 scale, so that one unit is a factor of ten.

The target in one data set is Stromelysin-1 (Homo sapiens, UniProt P08254). Description: Inhibition of recombinant human activated-MMP3 using Mca-Lys-Pro-Leu-Gly-Leu-Dap(Dnp)-Ala-Arg-NH2 as fluorogenic substrate incubated for 4 hrs followed by substrate addition measured every 10 secs for 20 mins by fluorometric assay. In short, it runs like this: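 Recombinant human MMPs. Pro-forms activated with APMA: MMP-2 2 mM 1 h, MMP-9 1 mM 1 h, MMP-1 2 mM 2 h, MMP-13 1 mM 35 min, all 37 °C. MMP-3 activated with trypsin 4.4 µg/mL 30 min, then soybean trypsin inhibitor. Final enzyme 0.5 (MMP-2), 1.3 (MMP-9), 1.0 (MMP-14cd), 2.0 (MMP-1), 0.66 (MMP-13), 5 nM (MMP-3). Preincubated with inhibitor 4 h at 25 °C in Tris 50 mM pH 7.5, NaCl 150 mM, CaCl2 10 mM, Brij 35 0.05%, DMSO 1%. Substrate 2 µM final; fluorescence (ex 325/em 395 nm) every 10 s for 20 min. IC50 from vi/vo = 1/(1+[I]/IC50).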

Data set [1] deals with HUVEC. The data set can be described thus: Inhibition of cell migration in human HUVEC at 0.001 to 10 uM after 6 hrs using modified Boyden chambers. Type of data set: functional, cell-based. A digest of the protocol:
(§1)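 Modified Boyden chamber. HUVEC (5x10^4), PBS-washed, in serum-free medium with or without inhibitor in upper compartment; 10% FBS or serum-free medium below. 8 µm polycarbonate filters coated with collagen 50 µg/mL (migration, 6 h) or matrigel 1 mg/mL (invasion, overnight). Cells on lower surface ethanol-fixed, stained, counted blind in eight fields. Three experiments in duplicate; one-way ANOVA.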

Data set [2] relates to HUVEC. The data set can be described thus: Inhibition of cell migration in human HUVEC after 6 hrs using modified Boyden chambers. Type of data set: functional, cell-based. In short, it runs like this:
as §1

Data set [3] deals with HUVEC. Description: Inhibition of FBS-induced cell invasion in human HUVEC after overnight incubation using modified Boyden chambers. It is filed as functional, cell-based. In short, it runs like this:
as §1

For data set [4], the system named is HUVEC. Description: Inhibition of FBS-induced cell invasion in human HUVEC at 0.001 uM after overnight incubation using modified Boyden chambers. It is filed as functional, cell-based. A digest of the protocol: as §1
The subject of data set [5] is HUVEC. Description: Inhibition of FBS-induced cell morphogenesis in human HUVEC after 6 hrs by matrigel assay. Type of data set: functional, cell-based. In short, it runs like this:
(§2)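 Matrigel (10 mg/mL) polymerized 1 h at 37 °C. HUVEC (50x10^4/well) in complete medium with 10% FBS, with or without inhibitor at various concentrations, layered on top. After 6 h, capillary-like organization imaged by inverted microscope; mesh number counted as tubulogenic efficiency.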

The test system of data set [6] is HUVEC. The data set can be described thus: Inhibition of FBS-induced capillary-like network organization in human HUVEC at 0.001 to 10 uM after 6 hrs by matrigel assay. Type of data set: functional, cell-based. In short, it runs like this: as §2
In data set [7] the test system is HUVEC. The data set can be described thus: Inhibition of FBS-induced network efficiency of human HUVEC assessed as reduction of number of meshes at 0.001 to 10 uM after 6 hrs by matrigel assay. It is filed as functional, cell-based. A digest of the protocol: as §2
Data set [8] deals with HUVEC. The data set can be described thus: Inhibition of PMA-stimulated MMP2 mRNA expression in human HUVEC after 24 hrs by QT-PCR analysis. It is filed as functional, cell-based. A digest of the protocol: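 HUVEC starved, PMA pre-treated (30 nM, 3 h), then exposed to inhibitor for 24 h before RNA extraction. Real-time PCR with SYBR Green, 45 cycles (95 °C 10 s, 60 °C 15 s, 72 °C 15 s), with melting-curve check.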

The subject of data set [9] is HUVEC. Description: Inhibition of PMA-stimulated MMP2 protein expression in human HUVEC after 24 hrs by Western blot analysis relative to control. Type of data set: functional. In short, it runs like this:
(§3)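 HUVEC (2x10^6) seeded, attached one day, starved 6 h in serum-free medium with 2% BSA. Pre-treated 3 h with 30 nM PMA, then exposed to inhibitor (10 µM) or DMSO vehicle for 24 h. Conditioned media and cell proteins collected. Equal protein on 10% SDS-PAGE, PVDF blot, milk block, anti-MMP-2, MMP-9 and β-actin antibodies, HRP/ECL detection.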
A general note: Immunoblotting shows a protein as a band on a membrane.

In data set [10] the target is 72 kDa type IV collagenase (Homo sapiens, UniProt P08253). Description: Inhibition of MMP2 gelatinase activity in human HUVEC at 0.001 uM by gel zymography. In short, it runs like this: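 Gelatin zymography on 10% polyacrylamide gels with 0.1% gelatin and SDS, samples unheated. Gels renatured 30 min at room temperature. Either untreated-HUVEC conditioned medium run and gel lane slices developed overnight at 37 °C in developing buffer containing inhibitor, or medium from inhibitor-treated HUVEC developed overnight without inhibitor. Coomassie stained; bands quantified by densitometry.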

For data set [11], the target named is T1, Matrix metalloproteinase-9 (Homo sapiens, UniProt P14780). The data set can be described thus: Inhibition of MMP9 in HUVEC assessed as suppression of protein release at 10 uM after 24 hrs by Western blot analysis. In short, it runs like this: as §3
Data set [12] has as its target T1, Matrix metalloproteinase-9. The data set can be described thus: Inhibition of MMP9 in HUVEC assessed as suppression of protein production at 10 uM after 24 hrs by Western blot analysis. A digest of the protocol: as §3
Data set [13] relates to HUVEC. The data set can be described thus: Cytotoxicity against human HUVEC assessed as reduction of cell growth at 0.001 to 10 uM after 24 to 96 hrs by MTT assay. Type of data set: cell-based. The note with it: in the assay text read “0.01 to 10 uM” for “0.001 to 10 uM”. A digest of the protocol:
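HUVEC (passages 3–6) seeded at 1000/well in complete medium. After adhesion, fresh medium with or without inhibitor, 10 nM–10 µM. Incubated 24, 48, 72 and 96 h; MTT absorbance read at 570 nm.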
For orientation: Tetrazolium assays rely on reduction of a dye to a coloured formazan, in cell work by metabolically active cells.

The nature of data set [14]: Induction of apoptosis in human HUVEC assessed as cell viability at 0.001 to 10 uM after 18 hrs using Annexin-V and 7-amino-actinomycin-D staining by flow fluorocytometry analysis. Type of data set: cell-based. The note with it: HUVEC cells, read-out: Activity. A digest of the protocol: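 HUVEC (1x10^5) plated in six-well plates, adhered overnight. Treated in growth medium with inhibitor (10 nM–10 µM) or hydrogen peroxide (100–200 µM) overnight. Stained 15 min at room temperature in the dark with FITC-Annexin V and 7-AAD in HEPES/NaCl/CaCl2 binding buffer pH 7.4. Analysed by flow cytometry.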

The subject of data set [15] is Mus musculus. The data set can be described thus: Antiangiogenic activity in C57/BL6 mouse matrigel sponge assay model assessed as reduction of VEGF-A, TNFalpha and heparin-induced hemoglobin content at 0.1 to 10 uM, sc. Type of data set: functional, organism-based. A digest of the protocol: (§4)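 Matrigel (0.6 mL final) with VTH mix (VEGF-A 100 ng/mL, TNF-α 2 ng/mL, heparin 25 UI/mL), with or without inhibitor at 0.1-1-10 µM, injected s.c. into flanks of male C57/BL6 mice; some groups also given 0.1-1-10 µM i.p. at day 0; 8 mice/group. Plugs recovered after four days. Read-outs: hemoglobin by Drabkin reagent; collagenase IV digest, flow cytometry for CD31+ cells within CD45−CD3− gate. Mean ± SEM.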

Data set [16] has as its system Mus musculus. The data set can be described thus: Antiangiogenic activity in ip dosed C57/BL6 mouse matrigel sponge assay model assessed as reduction of VEGF-A, TNFalpha and heparin-induced number of CD45-/CD31+ cells after 4 days by flow cytometry. It is filed as functional, organism-based. In short, it runs like this: as §4

pIC50: −log10 of the molar value. Calls of active or inactive are those of the source. The rule behind the calls is not given here.

T1 sequence (P14780 whole entry): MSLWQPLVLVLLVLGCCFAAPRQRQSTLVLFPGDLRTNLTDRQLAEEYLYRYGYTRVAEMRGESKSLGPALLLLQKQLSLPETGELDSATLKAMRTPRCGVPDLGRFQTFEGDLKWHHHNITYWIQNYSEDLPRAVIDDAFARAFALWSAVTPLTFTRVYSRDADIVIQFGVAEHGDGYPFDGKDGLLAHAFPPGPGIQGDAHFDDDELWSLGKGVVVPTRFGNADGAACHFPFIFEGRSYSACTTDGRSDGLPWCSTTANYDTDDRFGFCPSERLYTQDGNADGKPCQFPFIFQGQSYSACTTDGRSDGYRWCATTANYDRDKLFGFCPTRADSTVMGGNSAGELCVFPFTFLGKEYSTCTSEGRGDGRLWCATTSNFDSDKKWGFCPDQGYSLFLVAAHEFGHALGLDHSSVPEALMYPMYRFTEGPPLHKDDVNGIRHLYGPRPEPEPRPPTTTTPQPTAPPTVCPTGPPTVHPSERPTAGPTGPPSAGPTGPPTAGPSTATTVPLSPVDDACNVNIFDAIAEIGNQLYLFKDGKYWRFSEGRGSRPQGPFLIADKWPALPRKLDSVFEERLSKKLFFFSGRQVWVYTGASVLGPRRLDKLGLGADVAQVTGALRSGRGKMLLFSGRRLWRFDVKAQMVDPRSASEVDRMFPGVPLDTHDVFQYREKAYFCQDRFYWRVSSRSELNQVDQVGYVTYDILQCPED
Chain of 72 kDa type IV collagenase (P08253 110-660 limits assumed): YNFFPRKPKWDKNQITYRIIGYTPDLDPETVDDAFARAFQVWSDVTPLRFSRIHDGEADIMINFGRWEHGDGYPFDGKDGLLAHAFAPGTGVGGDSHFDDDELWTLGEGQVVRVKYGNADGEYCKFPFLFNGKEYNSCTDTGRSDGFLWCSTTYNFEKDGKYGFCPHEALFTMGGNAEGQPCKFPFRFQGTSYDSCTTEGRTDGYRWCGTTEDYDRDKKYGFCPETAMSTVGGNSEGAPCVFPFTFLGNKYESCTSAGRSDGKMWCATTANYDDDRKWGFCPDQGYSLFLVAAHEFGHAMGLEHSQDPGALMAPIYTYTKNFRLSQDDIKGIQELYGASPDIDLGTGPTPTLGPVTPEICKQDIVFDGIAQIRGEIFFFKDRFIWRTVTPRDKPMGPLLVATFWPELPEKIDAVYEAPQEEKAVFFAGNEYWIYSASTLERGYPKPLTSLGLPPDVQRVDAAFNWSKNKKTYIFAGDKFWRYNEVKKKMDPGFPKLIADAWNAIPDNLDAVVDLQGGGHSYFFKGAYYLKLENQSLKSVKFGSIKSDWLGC
Chain of Stromelysin-1 (P08254 whole entry): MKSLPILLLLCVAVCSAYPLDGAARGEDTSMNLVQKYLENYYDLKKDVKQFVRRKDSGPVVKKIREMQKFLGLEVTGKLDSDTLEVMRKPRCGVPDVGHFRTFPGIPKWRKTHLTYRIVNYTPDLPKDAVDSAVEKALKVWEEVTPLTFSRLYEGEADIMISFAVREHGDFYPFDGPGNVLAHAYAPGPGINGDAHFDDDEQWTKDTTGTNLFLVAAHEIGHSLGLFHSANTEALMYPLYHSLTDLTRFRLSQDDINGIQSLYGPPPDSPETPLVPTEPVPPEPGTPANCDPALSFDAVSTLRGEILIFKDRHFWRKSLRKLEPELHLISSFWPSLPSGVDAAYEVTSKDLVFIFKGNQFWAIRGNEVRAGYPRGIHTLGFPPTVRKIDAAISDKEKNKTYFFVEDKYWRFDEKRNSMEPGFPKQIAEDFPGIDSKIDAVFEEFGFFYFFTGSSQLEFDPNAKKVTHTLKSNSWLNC

Consider `COc1ccc(-c2ccc(S(=O)(=O)N(OC(C)C)[C@H](CCN3C(=O)c4ccccc4C3=O)C(=O)NO)cc2)cc1`, for which the pIC50 at Stromelysin-1 was 6.98. Also, the inhibition result (in the data set on HUVEC [1]; with HUVEC [4]; with HUVEC [6]; in the data set with HUVEC [7]; in the data set with HUVEC [8]; in data set [10]) was “Active” throughout. Besides, the inhibition result (in data set [11]; in data set [12]; in the data set on Mus musculus [15]) was “Active” in each case. In addition, the inhibition result in the data set with HUVEC [2], in the data set with HUVEC [3], in the data set on HUVEC [5] and in the data set with Mus musculus [16] was “Dose-dependent effect” in each case. For the same compound, the “fold change (FC)” value in the data set with HUVEC [9] was 0.6. Moreover, the Activity entry in the data set with HUVEC [13] is recorded as “Non-toxic”. Moreover, the viability at 18 h, up to 10 µM in [14] was determined as 85%.

(Values after ChEMBL document CHEMBL3616369, “N-O-Isopropyl Sulfonamido-Based Hydroxamates as Matrix Metalloproteinase Inhibitors: Hit Selection and in Vivo Antiangiogenic Activity” (J Med Chem, 2015).)
